{"data": "Results collected from several papers", "pH": "7.4", "note": "Protocols differ between the studies behind these lines."}
{"Compound": "O=c1c2cc(Cl)ccc2[nH]c(=S)n1Cc1cccnc1", "test": "shake flask", "test system": "aqueous buffer", "quantity": "logD", "result": 3.16}
{"Compound": "O=C1NC2(CCC2)C(=O)N1c1ccc(F)c(C(F)(F)F)c1", "test": "HPLC", "quantity": "chromatographic logD", "result": 3}
{"Compound": "Cc1ccc2[nH]c(=S)n(Cc3cccnc3)c(=O)c2c1", "test": "shake flask", "test system": "aqueous buffer", "quantity": "logD", "result": 2.88}
{"Compound": "c1cc(-c2ccc3ncnc(Nc4ncco4)c3c2)cc(N2C[C@H]3C[C@@H]2CO3)c1", "test": "shake flask", "test system": "aqueous buffer", "quantity": "logD", "result": 3.5}
{"Compound": "CCCCCc1cn([C@H]2[C@H]([C@H](O)[C@H](O)CO)OC(C(=O)O)=C[C@@H]2O)nn1", "test": "shake flask", "test system": "aqueous buffer", "conditions": "2 h", "quantity": "logD", "result": -0.3}
{"Compound": "COc1cc(C(=O)c2nc(-c3cccc4[nH]ccc34)c[nH]2)cc(OC)c1OC", "quantity": "logD", "result": 3.69}
{"Compound": "CC1(C)NC(=O)N(c2ccc(F)c(C(F)(F)F)c2F)C1=O", "test": "HPLC", "quantity": "chromatographic logD", "result": 2.7}
{"Compound": "CCCCCC(=O)N[C@H]1[C@H]([C@H](O)[C@H](O)CO)OC(C(=O)O)=C[C@@H]1O", "test": "shake flask", "test system": "aqueous buffer", "conditions": "2 h", "quantity": "logD", "result": -0.92}
